The target of experiment [1] is KOR. To be noted: cited from earlier work.
The next experiment deals with MOR. To be noted: read-out: MOR Ki; cited from earlier work.
In experiment [2] the target is KOR (Mus musculus, UniProt P33534). In words: Competitive radioligand binding assay, KOR. Set-up: species or system mice. To be noted: for Selectivity δ/κ: Ki ratio DOR/KOR; for Selectivity μ/κ: Ki ratio MOR/KOR. Summed up: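 Competition binding on membranes (30 μg protein) from CHO cells expressing mouse KOR or MOR, or human DOR. [3H]diprenorphine labels KOR and DOR, and [3H]naloxone labels MOR. Varied test compound in TME buffer (50 mM Tris, 3 mM MgCl2, 0.2 mM EGTA, pH 7.4), 1.5 h, 30 °C, then filtration. Nonspecific binding: 5 μM U50,488 (KOR), DAMGO (MOR), SNC80 (DOR). IC50 by nonlinear regression, converted to Ki by Cheng-Prusoff; selectivity as Ki ratios.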

For a further experiment, the target named is mouse DOR (Mus musculus, UniProt P32300). Kind of experiment: [35S]-GTPγS functional assay, DOR-expressed CHO cell membranes. It is filed as biochemical. To be noted: for EC50: read-out: DOR [35S]-GTPγS binding EC50, mean ± SEM, at least three experiments; for DOR [35S]-GTPγS binding % Emax of DPDPE: relative to full agonist DPDPE (5 μM). The method in brief:
(§1)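 CHO membranes (10 μg protein) incubated 1 h at 30 °C with varied test compound, GDP (15 μM) and 80 pM [35S]GTPγS; nonspecific binding with 10 μM unlabelled GTPγS. Full agonist at 5 μM for the maximal response: U50,488H (KOR), DAMGO (MOR), DPDPE (DOR). Emax is net-stimulated binding as % of that full-agonist stimulation. Mean ± SEM of at least three experiments.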

The target of a further experiment is rat MOR (Rattus norvegicus, UniProt P33535). In words: [35S]-GTPγS functional assay, MOR-expressed CHO cell membranes. To be noted: for EC50: read-out: MOR [35S]-GTPγS binding EC50, mean ± SEM, at least three experiments; for MOR [35S]-GTPγS binding % Emax of DAMGO: relative to full agonist DAMGO (5 μM). It is filed as biochemical. Summed up:
as §1
(In general: Binding of GTPγS marks nucleotide exchange on a G protein.)

Another experiment concerns the target human KOR (Homo sapiens, UniProt P41145). In words: [35S]-GTPγS functional assay, KOR-expressed CHO cell membranes. Format: biochemical. To be noted: for EC50: read-out: KOR [35S]-GTPγS binding EC50, mean ± SEM, at least three experiments; for KOR [35S]-GTPγS binding % Emax of U50,488H: relative to full agonist U50,488H (5 μM). Summed up:
as §1

One may read the Ki as a measure of affinity in units of concentration, obtained from inhibition or displacement. For `CN(C(=O)/C=C/c1ccoc1)[C@@H]1CC[C@@]2(O)[C@H]3Cc4cccc5c4[C@@]2(CCN3CC2CC2)[C@H]1O5` [CT-18], the “μ/κ Ki ratio” value on KOR [1] is given as 355. For the same compound, the values for the Ki on KOR [1] (read-out: KOR Ki) and at MOR were 0.0015 µM and 0.533 µM, respectively.

On to `Cl.O=C(N[C@@H]1CC[C@@]2(O)[C@H]3Cc4cccc5c4[C@@]2(CCN3CC2CC2)[C@H]1O5)c1ccnc(Cl)c1` [Compound 6a, 17-Cyclopropylmethyl-4,5α-epoxy-14β-hydroxy-6β-{[4′-(2′-chloropyridyl)]carboxamido}morphinan hydrochloride], for which, at KOR [2], the “Selectivity δ/κ” value is 203 and the “Selectivity μ/κ” value amounted to 1.8.

A word on the EC50: it is the concentration at which the effect is half-maximal. For `O=C(N[C@@H]1CC[C@@]2(O)[C@H]3Cc4cccc5c4[C@@]2(CCN3CC2CC2)[C@H]1O5)c1ccnc(Br)c1` [Compound 6b, 17-Cyclopropylmethyl-4,5α-epoxy-14β-hydroxy-6β-{[4′-(2′-bromopyridyl)]carboxamido}morphinan], at KOR [2], the “Selectivity δ/κ” value was 280 and the “Selectivity μ/κ” value is recorded as 3.3. Moreover, on mouse DOR, the EC50 is 2.68 ± 0.689 µM and the “DOR [35S]-GTPγS binding % Emax of DPDPE” value amounted to 145.10 ± 12.31%. At rat MOR, the EC50 is 0.291 ± 0.042 µM and the “MOR [35S]-GTPγS binding % Emax of DAMGO” value was determined as 33.62 ± 3.92%. On human KOR, the EC50 came out at 0.0819 ± 0.00909 µM and the “KOR [35S]-GTPγS binding % Emax of U50,488H” value worked out at 99.27 ± 2.79%.

On to `N#Cc1cc(C(=O)N[C@@H]2CC[C@@]3(O)[C@H]4Cc5cccc6c5[C@@]3(CCN4CC3CC3)[C@H]2O6)ccn1` [Compound 6c, 17-Cyclopropylmethyl-4,5α-epoxy-14β-hydroxy-6β-{[4′-(2′-cyanopyridyl)]carboxamido}morphinan], for which, at KOR [2], the “Selectivity δ/κ” value stood at 551 and the “Selectivity μ/κ” value came to 9.5. Also, at mouse DOR, the EC50 was found to be 1.85 ± 0.152 µM and the “DOR [35S]-GTPγS binding % Emax of DPDPE” value is 113.90 ± 3.10%. On rat MOR, the EC50 is 0.338 ± 0.0311 µM and the “MOR [35S]-GTPγS binding % Emax of DAMGO” value worked out at 26.48 ± 3.73%. Also, at human KOR, the concentration for a half-maximal effect (EC50) stood at 0.092 ± 0.00847 µM and the “KOR [35S]-GTPγS binding % Emax of U50,488H” value is recorded as 100.20 ± 2.37%.

In the case of `Cc1cc(C(=O)N[C@@H]2CC[C@@]3(O)[C@H]4Cc5cccc6c5[C@@]3(CCN4CC3CC3)[C@H]2O6)ccn1` [Compound 6d, 17-Cyclopropylmethyl-4,5α-epoxy-14β-hydroxy-6β-{[4′-(2′-methylpyridyl)]carboxamido}morphinan], at KOR [2], the “Selectivity δ/κ” value came out at 38.0 and the “Selectivity μ/κ” value worked out at 0.41.

As to `COc1cc(C(=O)N[C@@H]2CC[C@@]3(O)[C@H]4Cc5cccc6c5[C@@]3(CCN4CC3CC3)[C@H]2O6)ccn1` [Compound 6e, 17-Cyclopropylmethyl-4,5α-epoxy-14β-hydroxy-6β-{[4′-(2′-methoxypyridyl)]carboxamido}morphinan], at KOR [2], the “Selectivity δ/κ” value is 67.9 and the “Selectivity μ/κ” value is reported as 0.53.

Values taken from PMC8009840 (Bioorganic chemistry, 2021).
